For 22 molecules, IC50 and EC50 results are on record in ChEMBL document CHEMBL1156157, “1,7-Disubstituted oxyindoles are potent and selective EP(3) receptor antagonists” (Bioorg Med Chem Lett, 2010).

In assay [1] the target is T1, Prostaglandin E2 receptor EP3 subtype (Homo sapiens, UniProt P43115).
T1 sequence (P43115 whole entry): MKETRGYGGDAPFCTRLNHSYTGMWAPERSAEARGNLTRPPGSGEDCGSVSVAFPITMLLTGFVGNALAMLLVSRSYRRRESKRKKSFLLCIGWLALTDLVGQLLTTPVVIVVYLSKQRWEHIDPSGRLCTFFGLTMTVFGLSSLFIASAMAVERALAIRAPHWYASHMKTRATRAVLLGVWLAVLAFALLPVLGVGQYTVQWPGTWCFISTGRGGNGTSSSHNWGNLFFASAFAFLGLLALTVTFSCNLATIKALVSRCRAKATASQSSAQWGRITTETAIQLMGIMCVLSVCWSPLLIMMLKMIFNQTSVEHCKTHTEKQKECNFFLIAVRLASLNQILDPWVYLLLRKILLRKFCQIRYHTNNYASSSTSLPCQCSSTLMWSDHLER
Nature of the assay: Displacement of [3H]PGE2 from human EP3 receptor in buffer.

Assay [2] deals with T1, Prostaglandin E2 receptor EP3 subtype. Nature of the assay: Displacement of [3H]PGE2 from human EP3 receptor in presence of 10% human serum. A general note: In a radioligand displacement assay an active substance lowers the binding of a labelled ligand.
The species named for assay [3] is Rattus norvegicus. The assay is described as follows: Antithrombotic activity in rat assessed as platelet aggregation. The assay is classed as functional. In a few lines: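 Functional EP3 antagonism measured in a rat platelet aggregation assay. Values reported as EC50 in nM.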

As for `O=C(/C=C/c1cccc2c1N(Cc1ccc3ccccc3c1)C(=O)C2)NS(=O)(=O)c1cccs1`, in assay [1], the IC50 is 23.6 nM.

With `O=C(/C=C/c1cccc2c1N(Cc1ccc(F)c(F)c1)C(=O)C2)NS(=O)(=O)c1ccc(F)c(F)c1`, the 50% inhibitory concentration (IC50) in assay [1] was found to be 0.9 nM; in assay [2], 47.8 nM.

Consider `O=C(/C=C/c1cccc2c1N(Cc1ccc(F)c(F)c1)C(=O)C2)NS(=O)(=O)c1cccc(Cl)c1`, for which the IC50 in assay [1] amounted to 0.4 nM; in assay [2] it was 35.5 nM.

`O=C(/C=C/c1cccc2c1N(Cc1ccc3ccccc3c1)C(=O)C2(CO)CO)NS(=O)(=O)c1ccc(F)c(F)c1`: the figures for the 50% inhibitory concentration (IC50) in assay [1] and in assay [2] were 11.6 nM and 187 nM, respectively.

In the case of `O=C(/C=C/c1cccc2c1N(Cc1ccc(Cl)cc1Cl)C(=O)C2=O)NS(=O)(=O)c1cc(Cl)c(Cl)s1`, the IC50 in assay [1] was found to be 6.5 nM; in assay [2] it was 136 nM.

In the case of `O=C(/C=C/c1cccc2c1N(Cc1ccc3ccccc3c1)C(=O)C2(CO)CO)NS(=O)(=O)c1cc(Cl)c(Cl)s1`, the IC50 in assay [1] is 2.3 nM; in assay [2] it was 243 nM.

`CC1C(=O)N(Cc2ccc(Cl)cc2Cl)c2c(/C=C/C(=O)NS(=O)(=O)c3cccs3)cccc21` (centres undefined): the concentration for half-maximal inhibition (IC50) was 2.4 nM in assay [1] and 660 nM in assay [2].

On to `CC1C(=O)N(Cc2ccc(Cl)cc2Cl)c2c(/C=C/C(=O)NS(=O)(=O)c3cc(Cl)c(Cl)s3)cccc21` (centres undefined), for which the EC50 in assay [3] stood at 47 nM. The IC50 is 3.4 nM in assay [1] and 23.9 nM in assay [2].

Regarding `O=C(/C=C/c1cccc2c1N(Cc1ccc3ccccc3c1)C(=O)C2=O)NS(=O)(=O)c1cccs1`, the values for the IC50 in assay [1] and in assay [2] were 13.7 nM and 260 nM, respectively.

As to `O=C(/C=C/c1cccc2c1N(Cc1ccc3ccccc3c1)C(=O)C2=O)NS(=O)(=O)c1cc(Cl)c(Cl)s1`, the IC50 in assay [1] came out at 12.3 nM; in assay [2], 15 nM.

With `O=C(/C=C/c1cccc2c1N(Cc1ccc3ccccc3c1)C(=O)C2=O)NS(=O)(=O)c1ccc(F)cc1`, the IC50 in assay [1] was 1.6 nM; in assay [2] it was 33.9 nM.

As for `CC1C(=O)N(Cc2ccc3ccccc3c2)c2c(/C=C/C(=O)NS(=O)(=O)c3ccc(F)c(F)c3)cccc21` (centres undefined), the IC50 stood at 0.6 nM in assay [1] and 20 nM in assay [2].

Turning to `CC1C(=O)N(Cc2ccc(F)c(F)c2)c2c(/C=C/C(=O)NS(=O)(=O)c3cccc(Cl)c3)cccc21` (centres undefined), the IC50 in assay [1] was 4 nM; in assay [2] it was 39 nM.

On to `CC1C(=O)N(Cc2ccc(Cl)cc2Cl)c2c(/C=C/C(=O)NS(=O)(=O)c3ccc(Cl)c(Cl)c3)cccc21` (centres undefined), for which the IC50 amounted to 0.9 nM in assay [1] and 9.8 nM in assay [2].

For `O=C(/C=C/c1cccc2c1N(Cc1ccc(F)c(F)c1)C(=O)C2)NS(=O)(=O)c1cc(F)c(F)cc1F`, the IC50 stood at 0.7 nM in assay [1] and 42 nM in assay [2].

As for `O=C(/C=C/c1cccc2c1N(Cc1ccc(F)c(F)c1)C(=O)C2)NS(=O)(=O)c1cc(Cl)c(Cl)s1`, the results for the half-inhibitory concentration (IC50) in assay [1] and in assay [2] were 0.4 nM and 55.4 nM, respectively.

With `O=C(/C=C/c1cccc2c1N(Cc1ccc3ccccc3c1)C(=O)C21OCCO1)NS(=O)(=O)c1cc(Cl)c(Cl)s1`, the IC50 is 7.9 nM in assay [1] and 82.4 nM in assay [2].

As to `O=C(/C=C/c1cccc2c1N(Cc1ccc(F)c(F)c1)C(=O)C2)NS(=O)(=O)c1ccc(Cl)c(Cl)c1`, the IC50 in assay [1] was found to be 0.3 nM; in assay [2], 55.4 nM.

Take `CC1C(=O)N(Cc2ccc(F)c(F)c2)c2c(/C=C/C(=O)NS(=O)(=O)c3ccc(Cl)c(Cl)c3)cccc21` (centres undefined): the IC50 in assay [1] came out at 0.9 nM; in assay [2], 95.8 nM.

For `O=C(/C=C/c1cccc2c1N(Cc1ccc3ccccc3c1)C(=O)C2=O)NS(=O)(=O)c1ccc(Cl)c(Cl)c1`, the 50% inhibitory concentration (IC50) was found to be 1 nM in assay [1] and 12.7 nM in assay [2].

On to `O=C(/C=C/c1cccc2c1N(Cc1ccc3ccccc3c1)C(=O)C2=O)NS(=O)(=O)c1cc(F)c(F)cc1F`, for which the IC50 was 0.6 nM in assay [1] and 17.4 nM in assay [2].

On to `CC1C(=O)N(Cc2ccc(F)c(F)c2)c2c(/C=C/C(=O)NS(=O)(=O)c3cc(F)c(F)cc3F)cccc21` (centres undefined), for which the figures for the IC50 in assay [1] and in assay [2] were 1.4 nM and 10.7 nM, respectively.

What is called IC50 is the point on the concentration scale where inhibition reaches its midpoint. One may read the EC50 as the midpoint of the concentration-response curve.
